Published values from different studies.
Protocols differ between the studies behind these lines.
Glucagon receptor: Glucagon receptor (Mus musculus, UniProt Q61606)
MTNR1A: Melatonin receptor type 1A (MTNR1A, Homo sapiens, UniProt P48039)

CC[C@H](C)[C@H](NC(=O)[C@H](CO)NC(=O)[C@H](Cc1ccc(O)cc1)NC(=O)[C@H](CC(=O)O)NC(=O)[C@H](CO)NC(=O)[C@@H](NC(=O)[C@H](Cc1ccccc1)NC(=O)[C@@H](NC(=O)CNC(=O)[C@H](CCC(=O)O)NC(=O)[C@H](C)NC(=O)[C@@H](N)Cc1ccc(O)cc1)[C@@H](C)O)[C@@H](C)CC)C(=O)N[C@@H](C)C(=O)N[C@@H](CCSC)C(=O)N[C@@H](CC(=O)O)C(=O)N[C@@H](CCCCN)C(=O)N[C@H](C(=O)N[C@@H](CCCNC(=N)N)C(=O)N[C@@H](CCC(N)=O)C(=O)N[C@@H](CCC(N)=O)C(=O)N[C@@H](CC(=O)O)C(=O)N[C@@H](Cc1ccccc1)C(=O)N[C@H](C(=O)N[C@@H](CC(N)=O)C(=O)N[C@@H](Cc1c[nH]c2ccccc12)C(=O)N[C@@H](CC(C)C)C(=O)N[C@@H](CC(C)C)C(=O)N[C@@H](C)C(=O)N[C@@H](CCC(N)=O)C(=O)N[C@@H](CCCNC(=N)N)C(=O)NCC(=O)N[C@@H](CCCCN)C(=O)N[C@@H](CCCCN)C(=O)N[C@@H](CO)C(=O)N[C@@H](CC(=O)O)C(=O)N[C@@H](Cc1c[nH]c2ccccc12)C(=O)N[C@@H](CCCCN)C(=O)N[C@@H](Cc1c[nH]cn1)C(=O)N[C@@H](CC(N)=O)C(=O)N[C@H](C(=O)N[C@H](C(=O)N[C@@H](CCC(N)=O)C(=O)O)[C@@H](C)O)[C@@H](C)CC)C(C)C)[C@@H](C)CC — EC50 (Glucagon receptor; reporter gene, agonist, luciferase): > 1000 nM
COCC(CNC(C)=O)c1cccc2ccc(OC)cc12 (stereo not drawn) — EC50 (MTNR1A; cAMP, agonist, TR-FRET): 21.4 nM
COc1cccc(CN2CCOc3ccc(OC)cc32)c1 — EC50 (MTNR1A; cAMP, agonist, luciferase): 6.11 nM
Cc1cccnc1C(=O)Nc1ccc(N2C(=O)c3cccc(Cl)c3C2=O)c(Cl)c1 — EC50 (Metabotropic glutamate receptor 1 (Grm1, Rattus norvegicus, UniProt P23385); calcium signal, positive allosteric modulator): 367 nM
CC[C@H](C)[C@H](NC(=O)[C@H](Cc1ccccc1)NC(=O)[C@H](CCC(=O)O)NC(=O)[C@H](CCCCN)NC(=O)[C@H](C)NC(=O)[C@H](C)NC(=O)[C@H](CCC(N)=O)NC(=O)CNC(=O)[C@H](CCC(=O)O)NC(=O)[C@H](CC(C)C)NC(=O)[C@H](Cc1ccc(O)cc1)NC(=O)[C@H](CO)NC(=O)[C@H](CO)NC(=O)[C@@H](NC(=O)[C@H](CC(=O)O)NC(=O)[C@H](CO)NC(=O)[C@@H](NC(=O)[C@H](Cc1ccccc1)NC(=O)[C@@H](NC(=O)CNC(=O)[C@H](CCC(=O)O)NC(=O)[C@H](C)NC(=O)[C@@H](N)Cc1c[nH]cn1)[C@@H](C)O)[C@@H](C)O)C(C)C)C(=O)N[C@@H](C)C(=O)N[C@@H](Cc1c[nH]c2ccccc12)C(=O)N[C@@H](CC(C)C)C(=O)N[C@H](C(=O)N[C@@H](CCCCN)C(=O)NCC(=O)N[C@@H](CCCN=C(N)N)C(=O)NCC(=O)O)C(C)C — EC50 (Glucagon receptor; reporter gene, agonist, luciferase): > 1000 nM
Clc1sccc1CNc1cccc(-c2nnc[nH]2)c1 — EC50 (MTNR1A; cAMP, agonist, luciferase): 9300 nM
COc1ccc2[nH]cc(CCNC(C)=O)c2c1I — EC50 (MTNR1A; cAMP, agonist, TR-FRET): 229 nM
COc1ccc(CSc2nnc(C3CC3)[nH]2)cc1 — EC50 (MTNR1A; cAMP, agonist, luciferase): 2.96 nM
C#CCOCCOCCOCCOc1ccc2c3c1C1CCCC1N3CCNC2 (racemic) — EC50 (5-hydroxytryptamine receptor 2C (HTR2C, Homo sapiens, UniProt P28335); calcium signal, agonist, fluorescence): 647 nM
